Calls of active or inactive are those of the source. The calls are words filed in the database; no cut-off is given here.
Tests used:
[1] = molecular target: T1, Aldo-keto reductase family 1 member C3 (Homo sapiens) (UniProt P42330); assay: Inhibition of AKR1C3 in human 22Rv1 cells assessed as potentiation of enzalutamide-induced apoptosis by measuring increase in cleaved PARP level at 10 uM pre-incubated for 2 hrs before addition of pregnenolone for 24 hrs by Western blot analysis; type: cell-based; conditions: CWR22R
T1 sequence (whole entry): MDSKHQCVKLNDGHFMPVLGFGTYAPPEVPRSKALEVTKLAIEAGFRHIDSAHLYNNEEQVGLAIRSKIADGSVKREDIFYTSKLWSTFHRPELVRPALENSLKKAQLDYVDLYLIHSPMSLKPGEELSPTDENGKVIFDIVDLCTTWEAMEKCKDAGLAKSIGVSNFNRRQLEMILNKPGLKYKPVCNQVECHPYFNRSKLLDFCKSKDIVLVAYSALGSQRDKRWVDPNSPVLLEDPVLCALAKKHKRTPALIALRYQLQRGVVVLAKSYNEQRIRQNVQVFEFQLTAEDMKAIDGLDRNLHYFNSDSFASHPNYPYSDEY
Procedure, shortened: (§1)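 Apoptotic markers in 22Rv1: 2 h pretreatment with or without 10 μM inhibitor and/or 50 μM enzalutamide, then 24 h 20 nM pregnenolone; Bax/Bcl-2 ratio as percent of control; cleaved caspase-3 also by immunofluorescence with DAPI.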

CWR22R [2] = assay: Effect on AKR1C3 gene expression in human 22Rv1 cells at 10 uM incubated for 24 hrs by semiquantitative RT-PCR analysis; type: functional, cell-based
[3] = molecular target: T1, Aldo-keto reductase family 1 member C3 (Homo sapiens); assay: Inhibition of AKR1C3 in human 22Rv1 cells assessed as potentiation of enzalutamide-induced apoptosis by measuring increase in Bax level at 10 uM pre-incubated for 2 hrs before addition of pregnenolone for 24 hrs by Western blot analysis; type: cell-based; conditions: CWR22R; procedure, shortened: as §1
PC-3 [4] = conditions: Homo sapiens, at 10 µM
[5] = molecular target: T1, Aldo-keto reductase family 1 member C3 (Homo sapiens); assay: Inhibition of AKR1C3 in human 22Rv1 cells assessed as potentiation of abiraterone-induced of ROS generation at 10 uM by DCFH-DA dye based flow cytometric analysis; type: cell-based; conditions: CWR22R
Procedure, shortened: (§2)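 22Rv1 cells exposed 3 h to 10 μM inhibitor and/or abiraterone, or 50 μM enzalutamide; intracellular ROS by flow cytometry as DCF-positive cells, percent of vehicle control.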

[6] = molecular target: T1, Aldo-keto reductase family 1 member C3 (Homo sapiens); assay: Inhibition of AKR1C3 in human 22Rv1 cells assessed as as reduction in finasteride-induced metabolism of 4AD into testosterone at 10 to 20 uM pre-incubated for 2 hrs in presence of finasteride before 4AD addition for 24 hrs by EIA; type: cell-based; conditions: CWR22R
Procedure, shortened: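 22Rv1 cells pretreated 2 h with or without 2 μM finasteride and/or inhibitor, then cultured 24 h with 100 nM 4AD; testosterone in cell extracts quantified by EIA and expressed as percent of finasteride-free control.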

[7] = molecular target: T1, Aldo-keto reductase family 1 member C3 (Homo sapiens); assay: Inhibition of AKR1C3 in human 22Rv1 cells assessed as potentiation of abiraterone-induced apoptosis by measuring increase in cleaved PARP level at 10 uM pre-incubated for 2 hrs before addition of pregnenolone for 24 hrs by Western blot analysis; type: cell-based; conditions: CWR22R
[8] = molecular target: T1, Aldo-keto reductase family 1 member C3 (Homo sapiens); assay: Inhibition of AKR1C3 in human 22Rv1 cells assessed as as reduction in PSA mRNA expression at 10 to 20 uM pre-incubated for 2 hrs before pregnenolone stimulation for 24 hrs by RT-qPCR analysis; type: cell-based; conditions: CWR22R
Procedure, shortened: (§3)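 22Rv1 cells pretreated 2 h with test agents, then stimulated 24 h with 20 nM pregnenolone; AR, TMPRSS2 and PSA mRNA measured by RT-qPCR, given as ratio to pregnenolone-free control.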

PC-3 [9] = assay: Inhibition of cell proliferation of human PC3 cells at 10 to 20 uM incubated for 72 hrs by alamar blue assay; type: functional, cell-based
Procedure, shortened: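 PC3 cells (AKR1C3-positive, AR-negative) grown 72 h with or without inhibitor; growth curves of viable cell number compared with inhibitor-free cells.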

[10] = molecular target: T1, Aldo-keto reductase family 1 member C3 (Homo sapiens); assay: Inhibition of AKR1C3 in human 22Rv1 cells assessed as potentiation of enzalutamide-induced of ROS generation at 10 uM by DCFH-DA dye based flow cytometric analysis; type: cell-based; conditions: CWR22R; procedure, shortened: as §2
[11] = molecular target: T1, Aldo-keto reductase family 1 member C3 (Homo sapiens); assay: Inhibition of AKR1C3 in human 22Rv1 cells assessed as potentiation of abiraterone-induced apoptosis by measuring increase in Bax level at 10 uM pre-incubated for 2 hrs before addition of pregnenolone for 24 hrs by Western blot analysis; type: cell-based; conditions: CWR22R
[12] = molecular target: T1, Aldo-keto reductase family 1 member C3 (Homo sapiens); assay: Inhibition of AKR1C3 in human 22Rv1 cells assessed as potentiation of enzalutamide-induced apoptosis by measuring increase in cleaved caspase-3 level at 10 uM pre-incubated for 2 hrs before addition of pregnenolone for 24 hrs by Western blot analysis; type: cell-based; conditions: CWR22R; procedure, shortened: as §1
[13] = molecular target: T1, Aldo-keto reductase family 1 member C3 (Homo sapiens); assay: Inhibition of AKR1C3 in human 22Rv1 cells assessed as potentiation of abiraterone-induced apoptosis by measuring reduction in BCl2 level at 10 uM pre-incubated for 2 hrs before addition of pregnenolone for 24 hrs by Western blot analysis; type: cell-based; conditions: CWR22R
[14] = molecular target: T1, Aldo-keto reductase family 1 member C3 (Homo sapiens); assay: Inhibition of AKR1C3 in human 22Rv1 cells assessed as as reduction in AR mRNA expression at 10 to 20 uM pre-incubated for 2 hrs before pregnenolone stimulation for 24 hrs by RT-qPCR analysis; type: cell-based; conditions: CWR22R; procedure, shortened: as §3
[15] = molecular target: T1, Aldo-keto reductase family 1 member C3 (Homo sapiens); assay: Inhibition of AKR1C3 in human 22Rv1 cells assessed as as reduction in AR nuclear translocation at 10 to 20 uM pre-incubated for 2 hrs in absence of finasteride by Western blot analysis; type: cell-based; conditions: CWR22R
LNCaP = assay: Inhibition of pregnenolone-induced cell proliferation of human LNCAP cells at 10 to 20 uM incubated for 72 hrs by alamar blue assay; type: functional, cell-based
Procedure, shortened: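 LNCaP and androgen-low-sensitive LNCaP-E9 cells pretreated 2 h with inhibitor, then 72 h with 20 nM pregnenolone; viable cells expressed as percent of untreated LNCaP control.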

CWR22R [16] = assay: Inhibition of pregnenolone-induced cell proliferation of human 22Rv1 cells at 10 to 20 uM pre-incubated for 2 hrs before pregnenolone stimulation for 72 hrs by alamar blue assay; type: functional, cell-based
Procedure, shortened: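 22Rv1 cells (AKR1C3- and AR-expressing) pretreated 2 h with agents, then cultured 72 h with 20 nM pregnenolone; viable cell number given as percent of pregnenolone-free control.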

[17] = molecular target: T1, Aldo-keto reductase family 1 member C3 (Homo sapiens); assay: Inhibition of AKR1C3 in human 22Rv1 cells assessed as as reduction in AR nuclear translocation at 10 pre-incubated for 2 hrs before 4AD addition for 24 hrs by Western blot analysis; type: cell-based; conditions: CWR22R
Procedure, shortened: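 22Rv1 cells pretreated 2 h with or without 10 μM inhibitor, then exposed 24 h to 10 nM 4AD; nuclear AR measured by Western blot of cell extracts, normalized to Lamin A+C, as percent of control.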

CWR22R [18] = assay: Induction of apoptosis in human 22Rv1 cells assessed as increase in cleaved PARP level at 10 uM pre-incubated for 2 hrs before addition of pregnenolone for 24 hrs by Western blot analysis; type: functional, cell-based; procedure, shortened: as §1
[19] = molecular target: T1, Aldo-keto reductase family 1 member C3 (Homo sapiens); assay: Inhibition of AKR1C3 in human 22Rv1 cells assessed as potentiation of abiraterone-induced apoptosis by measuring increase in DNA fragmentation at 10 uM pre-incubated for 2 hrs before addition of pregnenolone for 24 hrs by ethidium bromide staining based DNA agarose gel electrophores method; type: cell-based; conditions: CWR22R
[20] = molecular target: T1, Aldo-keto reductase family 1 member C3 (Homo sapiens); assay: Inhibition of AKR1C3 in human 22Rv1 cells assessed as potentiation of abiraterone-induced apoptosis by measuring increase in cleaved caspase-3 level at 10 uM pre-incubated for 2 hrs before addition of pregnenolone for 24 hrs by Western blot analysis; type: cell-based; conditions: CWR22R

Compound | inhibition [1] | Activity (CWR22R [2]) | inhibition [3] | inhibition (PC-3 [4]) | inhibition [5] | inhibition [6] | inhibition [7] | inhibition [8] | inhibition (PC-3 [9]) | inhibition [10] | inhibition [11] | inhibition [12] | inhibition [13] | inhibition [14] | inhibition [15] | inhibition (LNCaP) | inhibition (CWR22R [16]) | inhibition [17] | Activity (CWR22R [18]) | inhibition [19] | also measured
N=c1oc2c(O)cccc2cc1C(=O)Nc1ccc(F)cc1 | Active | inactive | Active | Active | Active | Active | Active | Active | Active | Active | Active | Active | Active | Active | Active | Active | Active | Active | Active | Active | inhibition [20]: Active
Cc1ccc(NC(=O)c2cc3cccc(O)c3oc2=N)cc1 | Active | inactive | Active | Active | Active | Active | Active | Active | Active | Active | Active | Active | Active | Active | Active | Active | Active | Active | Active | Active | inhibition [20]: Active

— ChEMBL document CHEMBL4619820, “Development of Novel AKR1C3 Inhibitors as New Potential Treatment for Castration-Resistant Prostate Cancer” (J Med Chem, 2020)
